The values that follow come from ChEMBL document CHEMBL5236549, “Discovery of 2-Sulfinyl-Diazabicyclooctane Derivatives, Potential Oral β-Lactamase Inhibitors for Infections Caused by Serine β-Lactamase-Producing Enterobacterales” (J Med Chem, 2021).

A short description of series [1]: Inhibition of bacterial beta-lactamase CTX-M-15 using nitrocefin as substrate incubated for 20 mins. Also on record: species or system Bacteria.
The nature of series [2]: Inhibition of bacterial beta-lactamase KPC-2 using nitrocefin as substrate incubated for 20 mins. Also on record: species or system Bacteria. Put shortly: (§1)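 Nitrocefin hydrolysis read by absorbance. Enzyme titrated to give about 0.2 absorbance change over the no-enzyme control. Enzyme added to nitrocefin (final 50 μg/mL) plus inhibitor, no preincubation, read after 20 min at 35 °C. IC50 is 50% reduction of hydrolysis. N = 1.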

A short description of series [3]: Total clearance in rat by LC-MS/MS analysis. Format: ADME. Particulars: in vivo.
Series [4] in a line: Stability in rat serum assessed as compound remaining at 5 micromol/L incubated for 30 mins by LC-MS/MS analysis. Format: ADME, cell-free. Particulars: dose 5 µmol/L, read-out: Stability. The gist of the method: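 Pooled rat serum incubated with 5 μmol/L compound for 30 min at 37 °C, in duplicate; aliquot mixed with methanol, centrifuged, supernatant analysed by LC/MS/MS for % remaining.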

The nature of series [5]: Inhibition of bacterial beta-lactamase OXA-48 using nitrocefin as substrate incubated for 20 mins. Also on record: species or system Bacteria. The gist of the method: as §1
The next series relates to Escherichia coli. The series can be described thus: Antibacterial activity against Escherichia coli ATCC SR09613 assessed as reduction in bacterial growth by measuring minimum […] concentration incubated for 16 to 24 hrs by CLSI based two-fold serial dilution method. The class given is functional. The conditions noted are these: time 16-24 hrs. Put shortly: (§2)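 MPC₁ by broth microdilution: twofold serial dilutions of inhibitor in cation-adjusted Mueller Hinton broth containing ceftibuten at 1 μg/mL. Inoculum about 5 × 10⁴ cfu/well final, set from OD625. Incubation at 35 °C for 16−20 h. […] N = 1.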

In series [6] the test system is Klebsiella pneumoniae. Nature of the series: Antibacterial activity against Klebsiella pneumoniae ATCC SR201218 assessed as reduction in bacterial growth by measuring minimum […] concentration incubated for 16 to 24 hrs by CLSI based two-fold serial dilution method. The class given is functional. The conditions noted are these: time 16-24 hrs. Put shortly:
as §2

Series [7] concerns Enterobacter cloacae. The series can be described thus: Antibacterial activity against Enterobacter cloacae SR200030 assessed as inhibition of bacterial growth incubated for 16 to 24 hrs by CLSI based two-fold serial dilution method. The class given is functional. The conditions noted are these: time 16-24 hrs. The gist of the method:
(§3)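 CLSI broth microdilution in cation-adjusted Mueller Hinton broth, twofold serial dilutions, about 5 × 10⁴ cfu/well from OD625, 35 °C for 16−20 h. MIC is the lowest concentration with no visible growth.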

In series [8] the test system is Klebsiella pneumoniae. Nature of the series: Antibacterial activity against Klebsiella pneumoniae SR200263 assessed as inhibition of bacterial growth incubated for 16 to 24 hrs by CLSI based two-fold serial dilution method. Format: functional. Particulars: time 16-24 hrs. The gist of the method: as §3
Series [9] can be described thus: AUC in mouse at 10 mg/kg,iv by LC/MS/MS analysis. Format: ADME, organism-based. Also on record: dose 10 mg/kg, route iv. The conditions noted are these: in vivo. Put shortly: (§4)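 Plasma of the parent acid measured by LC/MS/MS (methanol precipitation, positive ESI, external standard); oral values follow prodrug dosing (rat fed, dog and monkey fasted). AUC from 0 h to last time point by linear trapezoid; F from oral AUC versus iv AUC of the parent. N = 2 (rat, dog), N = 3 (monkey, mouse).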

Series [10] is described as follows: Total clearance in mouse at 10 mg/kg,iv by LC/MS/MS analysis. Format: ADME, organism-based. The conditions noted are these: in vivo. Put shortly:
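Intravenous dosing (mouse 10, rat 1, dog 5, monkey 5 mg/kg); plasma quantified by LC/MS/MS after methanol precipitation with external standard; AUC by linear trapezoidal approximation; CLtot = dose/AUC.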

The nature of series [11]: AUC in rat at 1 mg/kg,iv by LC/MS/MS analysis. The class given is ADME, organism-based. Also on record: dose 1 mg/kg, route iv. The conditions noted are these: in vivo. Put shortly: as §4
The nature of series [12]: Half life in dog at 5 mg/kg,iv by LC/MS/MS analysis. Particulars: in vivo. Format: ADME, organism-based, Canis lupus familiaris. The gist of the method: (§5)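 After iv dosing, T1/2 taken as ln 2/kel, with kel from the slope of the log concentration–time profile. Plasma levels measured by LC/MS/MS with an external standard.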
A short description of series [13]: Half life in monkey at 5 mg/kg,iv by LC/MS/MS analysis. Format: ADME, organism-based, Macaca mulatta. Particulars: rhesus monkey, in vivo. The gist of the method:
as §5

For series [14], the system named is Enterobacter cloacae. The series can be described thus: Antibacterial activity against Enterobacter cloacae SR100108 assessed as inhibition of bacterial growth incubated for 16 to 20 hrs by CLSI based two-fold serial dilution method.
For series [15], the system named is Klebsiella pneumoniae. The series can be described thus: Antibacterial activity against Klebsiella pneumoniae SR201325 assessed as inhibition of bacterial growth incubated for 16 to 20 hrs by CLSI based two-fold serial dilution method.
Series [16] has as its system Klebsiella pneumoniae. The series can be described thus: Antibacterial activity against Klebsiella pneumoniae ATCC SR201218 assessed as inhibition of bacterial growth incubated for 16 to 20 hrs by CLSI based two-fold serial dilution method.
The test system of series [17] is Klebsiella pneumoniae. Nature of the series: Antibacterial activity against Klebsiella pneumoniae SR09635 assessed as reduction in bacterial growth by measuring minimum […] concentration incubated for 16 to 20 hrs by CLSI based two-fold serial dilution method. The conditions noted are these: time 16-20 hrs.

Each structure is given as a SMILES string.

Usually IC50 stands for the midpoint of a concentration-inhibition curve. For orientation: clearance means the volume of plasma or blood freed of the substance per unit of time. What is called MIC is the lowest concentration that inhibits growth of the organism. The term AUC denotes concentration integrated over time. Broadly, the half-life is how long it takes for the measured level to halve.

For `C[S@@+]([O-])[C@@H]1CC[C@@H]2CN1C(=O)N2O[C@H](F)C(=O)[O-].[Na+]`, the IC50 was determined as 12 nM in series [1], 14 nM in [2] and 443 nM in series [5]. In addition, the clearance in [3] is 27 mL/min/kg; in [10] it was 34.7 mL/min/kg. Also, the remaining at 0.5 h, 5 µM in series [4] stood at 85%. In addition, the MPC is 0.125 µg/mL with Escherichia coli, 2 µg/mL with Klebsiella pneumoniae [6] and 2 µg/mL in the series with Klebsiella pneumoniae [17]. Further, the MIC in the series on Enterobacter cloacae [7] is above 32 µg/mL; in the series on Klebsiella pneumoniae [8], 32 µg/mL; with Enterobacter cloacae [14] it was above 32 µg/mL; in the series with Klebsiella pneumoniae [15], above 32 µg/mL; with Klebsiella pneumoniae [16], above 32 µg/mL. Further, the AUC came to 4920 ng·h/mL in [9] and 620 ng·h/mL in [11]. Besides, the values for the half-life in series [12] and in [13] were 54 min and 30 min, respectively.
